Data reported in ChEMBL document CHEMBL4732101, “Novel quinolone-based potent and selective HDAC6 inhibitors: Synthesis, molecular modeling studies and biological investigation” (Eur J Med Chem, 2021).
Active and inactive are the calls of the source. The rule behind the calls is not given here.

How the values were obtained:
[1] = target: T1, Histone deacetylase 8 (Homo sapiens, UniProt Q9BY41); assay: Inhibition of recombinant human HDAC8 using Fluor-de-Lys as substrate measured after 1 hr by fluorescence assay
T1 sequence (Q9BY41 whole entry): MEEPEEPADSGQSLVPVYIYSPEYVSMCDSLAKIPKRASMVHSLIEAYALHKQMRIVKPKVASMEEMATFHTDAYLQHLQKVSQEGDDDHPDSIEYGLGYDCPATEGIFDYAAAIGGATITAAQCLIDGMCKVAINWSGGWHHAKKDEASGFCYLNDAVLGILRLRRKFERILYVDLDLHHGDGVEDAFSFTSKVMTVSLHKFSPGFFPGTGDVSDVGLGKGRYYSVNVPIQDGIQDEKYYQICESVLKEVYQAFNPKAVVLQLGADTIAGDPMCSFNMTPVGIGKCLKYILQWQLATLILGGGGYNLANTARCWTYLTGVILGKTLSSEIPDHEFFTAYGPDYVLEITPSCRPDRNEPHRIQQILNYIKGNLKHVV

[2] = system: HCT-116; assay: Cytotoxicity against human HCT-116 cells assessed as reduction in cell viability measured after 12 hrs by MTT assay; format: functional, cell-based; settings: HCT-116, 12 h
Summary of the method: (§1)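 HCT-116 cells grown in DMEM with 10% FBS, 2 mM L-glutamine and antibiotics. 2.5×10^4 cells/well treated in triplicate at 50, 25, 10, 5 and 1 µM for 12, 24 or 48 h. Then MTT 0.5 mg/ml for 3 h, supernatant removed, formazan dissolved in isopropanol, absorbance read at 570 nm. IC50 derived from the concentration series.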

[3] = system: HCT-116; assay: Cytotoxicity against human HCT-116 cells assessed as reduction in cell viability measured after 24 hrs by MTT assay; format: functional, cell-based; settings: HCT-116, 24 h; summary of the method: as §1
[4] = system: HCT-116; assay: Cytotoxicity against human HCT-116 cells assessed as reduction in cell viability measured after 48 hrs by MTT assay; format: functional, cell-based; settings: HCT-116, 48 h; summary of the method: as §1
[5] = system: U-937; assay: Cytotoxicity against human U-937 cells assessed as reduction in cell viability measured after 48 hrs by MTT assay; format: functional, cell-based; settings: U-937, 48 h
Summary of the method: (§2)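 U937 cells grown in RPMI-1640 with 10% FBS, 2 mM L-glutamine and penicillin-streptomycin. 2.5×10^4 cells/well treated in triplicate at 50, 25, 10, 5 and 1 µM for 12, 24 or 48 h. MTT 0.5 mg/ml added for 3 h, plate centrifuged 5 min at 1200 rpm, crystals dissolved in isopropanol, A570 read. IC50 derived from the concentration series.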

[6] = system: HCT-116; assay: Cytotoxicity against human HCT-116 cells assessed as reduction in cell proliferation at 25 uM measured after 48 hrs by MTT assay relative to control; format: functional; design: scale not given: the % may be the effect or the level left; settings: time 12 hrs, in the assay text read “after 12 hrs” for “after 48 hrs”; summary of the method: as §1
[7] = system: HCT-116; assay: Cytotoxicity against human HCT-116 cells assessed as reduction in cell proliferation at 10 uM measured after 24 hrs by MTT assay relative to control; format: functional; design: scale not given: the % may be the effect or the level left; summary of the method: as §1
[8] = system: HCT-116; assay: Cytotoxicity against human HCT-116 cells assessed as reduction in cell proliferation at 10 uM measured after 48 hrs by MTT assay relative to control; format: functional; design: scale not given: the % may be the effect or the level left; summary of the method: as §1
[9] = system: U-937; assay: Cytotoxicity against human U-937 cells assessed as reduction in cell proliferation at 50 uM measured after 48 hrs by MTT assay relative to control; format: functional; design: scale not given: the % may be the effect or the level left; summary of the method: as §2
[10] = system: HCT-116; assay: Induction of apoptosis in human HCT-116 cells assessed as increase in PARP cleavage at 10 uM measured after 24 hrs by Western blot analysis; format: functional, cell-based
Summary of the method: (§3)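 HCT-116 or U937 cells treated at 10 µM for 12 and 24 h. […] Western blot used 40 µg total protein or 5 µg acid-extracted histone. Blots probed for cleaved PARP, acetylated tubulin, H3K9/14ac and Hsp90(AcLys294), normalized to GAPDH or H4. Compared with control cells by one-way ANOVA and Dunnett's test.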

[11] = system: U-937; assay: Induction of apoptosis in human U-937 cells assessed as increase in PARP cleavage at 10 uM measured after 24 hrs by Western blot analysis; format: functional, cell-based; summary of the method: as §3
[12] = target: T2, Protein deacetylase HDAC6 (Homo sapiens) (UniProt Q9UBN7); assay: Inhibition of HDAC6 in human HCT-116 cells assessed as increase in alpha-tubulin acetylation at 10 uM measured after 12 to 24 hrs by Western blot analysis relative to control; format: cell-based; settings: time 12-24 hrs; summary of the method: as §3
T2 sequence (whole entry): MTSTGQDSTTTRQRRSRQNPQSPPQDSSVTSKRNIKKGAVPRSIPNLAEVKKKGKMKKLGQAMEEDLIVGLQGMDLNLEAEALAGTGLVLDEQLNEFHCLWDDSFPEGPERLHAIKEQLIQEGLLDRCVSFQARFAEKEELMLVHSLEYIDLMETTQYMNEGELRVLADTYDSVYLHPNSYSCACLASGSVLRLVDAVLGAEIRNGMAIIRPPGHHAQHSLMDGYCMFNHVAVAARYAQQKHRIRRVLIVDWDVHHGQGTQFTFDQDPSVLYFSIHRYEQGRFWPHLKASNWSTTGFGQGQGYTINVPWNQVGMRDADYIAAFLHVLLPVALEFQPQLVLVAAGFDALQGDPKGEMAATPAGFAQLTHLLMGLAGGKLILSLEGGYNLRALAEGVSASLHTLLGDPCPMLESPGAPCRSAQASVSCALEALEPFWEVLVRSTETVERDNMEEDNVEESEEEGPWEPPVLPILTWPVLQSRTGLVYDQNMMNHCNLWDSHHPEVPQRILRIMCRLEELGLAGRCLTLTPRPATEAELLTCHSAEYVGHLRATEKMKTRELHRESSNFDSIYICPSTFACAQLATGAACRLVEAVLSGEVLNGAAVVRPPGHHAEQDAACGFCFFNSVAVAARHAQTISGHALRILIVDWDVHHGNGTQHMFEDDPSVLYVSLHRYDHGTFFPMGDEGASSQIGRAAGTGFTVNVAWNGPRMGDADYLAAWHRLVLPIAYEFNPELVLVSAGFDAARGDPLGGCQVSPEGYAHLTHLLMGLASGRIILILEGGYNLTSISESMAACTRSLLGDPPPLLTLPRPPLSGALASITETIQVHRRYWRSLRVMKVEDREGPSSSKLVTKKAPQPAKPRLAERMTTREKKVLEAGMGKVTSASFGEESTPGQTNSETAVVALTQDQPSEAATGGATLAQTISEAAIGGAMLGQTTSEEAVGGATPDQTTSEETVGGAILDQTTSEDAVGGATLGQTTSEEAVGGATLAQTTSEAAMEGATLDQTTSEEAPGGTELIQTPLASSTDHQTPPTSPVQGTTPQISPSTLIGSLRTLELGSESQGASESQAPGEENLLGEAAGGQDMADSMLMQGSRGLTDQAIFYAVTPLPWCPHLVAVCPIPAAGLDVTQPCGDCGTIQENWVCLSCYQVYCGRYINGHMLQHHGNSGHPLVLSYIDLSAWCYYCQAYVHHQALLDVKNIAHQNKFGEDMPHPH

[13] = target: T2, Protein deacetylase HDAC6 (Homo sapiens); assay: Inhibition of HDAC6 in human U-937 cells assessed as increase in alpha-tubulin acetylation at 10 uM measured after 12 to 24 hrs by Western blot analysis relative to control; format: cell-based; settings: time 12-24 hrs; summary of the method: as §3
[14] = Inhibition of HDAC1/2/3/8 in human HCT-116 cells assessed as increase in H3K9/14 acetylation at 10 uM measured after 12 to 24 hrs by Western blot analysis relative to control; format: cell-based; settings: hct-116, 10 µM, time 12-24 hrs; summary of the method: as §3
[15] = Inhibition of HDAC1/2/3/8 in human U-937 cells assessed as increase in H3K9/14 acetylation at 10 uM measured after 12 to 24 hrs by Western blot analysis; format: cell-based; settings: u-937, 10 µM, time 12-24 hrs; summary of the method: as §3
[16] = target: T2, Protein deacetylase HDAC6 (Homo sapiens); assay: Inhibition of HDAC6 in human HCT-116 cells assessed as increase in Hsp90(AcLys294) acetylation at 10 uM measured after 12 to 24 hrs by Western blot analysis; format: cell-based; settings: time 12-24 hrs; summary of the method: as §3
[17] = target: T2, Protein deacetylase HDAC6 (Homo sapiens); assay: Inhibition of HDAC6 in human U-937 cells assessed as increase in Hsp90(AcLys294) acetylation at 10 uM measured after 12 to 24 hrs by Western blot analysis; format: cell-based; settings: time 12-24 hrs; summary of the method: as §3
[18] = Cytotoxicity against human PBMC cells assessed as reduction in cell viability at 45 uM measured after 24 to 48 hrs by GUAVA easyCyte cytometric method; format: cell-based; settings: time 24-48 hrs
Summary of the method: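 PBMCs seeded at 1.5 x10^6/mL in complete medium and exposed to 15, 45 or 90 µM test compound, or DMSO vehicle, for 24 h and 48 h. Percentage of viable cells determined by flow cytometry with ViaCount reagent.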

CCN(CC)Cc1ccc(Cn2c(=O)c(OCc3ccc(C(=O)NO)cc3)c(-c3ccccc3)c3ccccc32)cc1
IC50 [1]: 0.55 µM | Kapp ([1]; human, 1 h): 0.36 µM | IC50 [2]: 13.5 µM | IC50 [3]: 11.6 µM | IC50 [4]: 3.6 µM | IC50 [5]: 40.6 µM | Activity [6]: 80% | Activity [7]: 50% | Activity [8]: 90% | Activity [9]: 60% | Activity [10]: Active | Activity [11]: Active | fold change (FC) [12]: > 9 | fold change (FC) [13]: > 9 | fold change (FC) [14]: 2 | inhibition (INH) [15]: Active | inhibition [16]: Active | inhibition [17]: inactive | Activity [18]: Toxic
